Source: PubChem BioAssay
SENP1 inh: blocks the human SENP1 SUMO protease catalytic domain. Q9P0U3. recombinant SENP1 catalytic domain, CyPet-SUMO1-YPet FRET cleavage. inhibition, % at 10 µM. hit rate 0.21% among 360,000. AID 624204;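 active = inhibition at least 30% at 10 µM, raw YFP signal under a set limit, fluorescence ratio 0.5 to 1.5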;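 note: 0% = enzyme with DMSO and 100% = no enzyme wells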
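System: Recombinant human SENP1 catalytic domain, His6-tagged | Incubation: Enzyme reaction for 50 min at room temperature, dark | Medium: Tris pH 8 with BME, BSA, NP40 and catalase | Also added: 25 nM SUMO1 FRET substrate | Compound: 10 µM single point, 0.5% DMSO | Measured by: FRET fluorescence in CFP and YFP emission channels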
SENP6 inh: SENP6 protease inhibition; hit rate 1.8% among 330,000; Q9GZR1; inhibition, % at 10 µM; Recombinant SENP6 catalytic domain, aminoluciferin luminescence;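 active = inhibition above about 50% at the single tested dose, limit read from the data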;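 note: plate controls were DMSO wells with enzyme for no effect and DMSO wells lacking enzyme for full effect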
Platelet DG rel: platelet dense granule release activity; human platelet-rich plasma, SFLLRN dense granule ATP release, luminescence; inhibition, %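 (compounds screened at 7.5 µM in platelet-rich plasma)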; hit rate 0.22% among 300,000; AID 1663;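 active = mean replicate score, as percent of positive control, at or above 50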
SENP8 block-1: SENP8 protease inhibition; Q96LD8; purified SENP8, Z-RLRGG-aminoluciferin cleavage, luminescence; inhibition, % at 10 µM; hit rate 1.2% among 330,000; AID 2540; in the data active = inhibition above about 50%
Target sequence (Q96LD8 whole entry, looked up): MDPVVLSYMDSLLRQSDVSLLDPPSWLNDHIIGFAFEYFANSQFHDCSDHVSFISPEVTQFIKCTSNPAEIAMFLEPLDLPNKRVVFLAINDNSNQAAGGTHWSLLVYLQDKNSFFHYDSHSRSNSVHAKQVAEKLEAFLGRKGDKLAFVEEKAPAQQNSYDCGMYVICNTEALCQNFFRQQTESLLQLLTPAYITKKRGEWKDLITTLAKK
SENP8 block-2: blocks human SENP8 cleavage of Nedd8 substrate; AID 602440; inhibition, % at 20 µM; recombinant SENP8, Nedd8 substrate fluorescence; hit rate 0.64% among 360,000; in the data active = inhibition mostly above about 40%, no sharp cut-off; inactive = mostly below about 27%
SENP7 inh: blocks the human protease SENP7. Q9BQF6. recombinant SENP7, Z-RLRGG-aminoluciferin luminescence, 40 min. inhibition, % at 5 µM. hit rate 1.5% among 330,000;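 active = inhibition above about 50% at the single test dose, limit read from the data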;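 note: plate controls were DMSO with enzyme for no effect and no enzyme buffer wells for full effect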
Target sequence (Q9BQF6 706-1050 limits assumed): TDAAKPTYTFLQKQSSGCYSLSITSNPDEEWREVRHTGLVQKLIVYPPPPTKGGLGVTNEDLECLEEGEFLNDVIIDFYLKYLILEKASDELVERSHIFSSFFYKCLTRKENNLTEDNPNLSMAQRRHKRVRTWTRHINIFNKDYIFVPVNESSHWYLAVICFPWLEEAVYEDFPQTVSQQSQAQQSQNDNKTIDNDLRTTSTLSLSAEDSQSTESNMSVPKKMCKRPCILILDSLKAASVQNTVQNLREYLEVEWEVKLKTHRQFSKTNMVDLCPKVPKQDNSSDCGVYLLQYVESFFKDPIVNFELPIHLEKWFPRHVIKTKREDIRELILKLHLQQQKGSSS
SENP8 conf: confirmation of human SENP8 protease inhibitors; shares compounds with SENP7 inh; Recombinant SENP8, Z-RLRGG-aminoluciferin luminescence, 60 min; inhibition, % at 12.5 µM; hit rate 40% among 6,200; AID 488912;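 active = mean inhibition across replicates above about 50%, limit read from the data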
SENP6 confirm: confirmation of human SENP6 protease inhibitors | shares compounds with SENP7 inh | recombinant SENP6, Z-RLRGG-aminoluciferin luminescence | inhibition, % at 12.5 µM | hit rate 58% among 6,200 | AID 488915
SENP7 conf: human SENP7 inhibition, confirmed | shares compounds with SENP7 inh | recombinant SENP7, Z-RLRGG-aminoluciferin luminescence, 40 min | inhibition, % at 12.5 µM | hit rate 69% among 6,200
Casp3 SENP sel: selectivity test for SENP inhibitors: human caspase-3 inhibition | shares compounds with SENP7 inh | purified caspase-3, Z-DEVD-aminoluciferin luminescence, 60 min | inhibition, % at 12.5 µM | hit rate 60% among 6,200 | AID 488918;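 active = mean inhibition above about 50%, limit read from the data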;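 note: plate controls were enzyme with DMSO for no effect and wells without caspase-3 for full effect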
SENP luc ctr: interferes with luciferase luminescence in SENP counter-screen; AID 488919; hit rate 39% among 6,200; inhibition, % at 12.5 µM; Pre-incubated SENP8/Z-RLRGG-aminoluciferin, luciferase luminescence interference; shares compounds with SENP7 inh;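 active = mean inhibition above about 50% when retested at one dose, limit read from the data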;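 note: plate controls were DMSO wells with completed reaction for no effect and substrate without enzyme for full effect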
Starred values were filed as active, the others as inactive. Sampled rows, rich in hits. Any-hit rate of the full collection: about 2.6%.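 Rule for the calls, unless noted: active = mean inhibition above about 50% in the one-dose retest (limit read from the data); inactive = the rest.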

`Cc1ccc(NC(=O)Cc2noc3ccccc23)cc1` gave SENP1 inh 0.3, SENP6 inh 50.9*, Platelet DG rel -1.8, SENP8 block-1 23.6, SENP8 block-2 3.2, SENP7 inh 44.2, SENP8 conf 47.3, SENP6 confirm 47.0, SENP7 conf 73.7*, Casp3 SENP sel 61.2* and SENP luc ctr 16.8.
For Cc1cc(C)n2nc(-c3ccc(F)cc3)nc2n1 the results were SENP1 inh 0.0, SENP6 inh 21.8, Platelet DG rel 7.6, SENP8 block-1 0.4, SENP8 block-2 27.3 and SENP7 inh 10.8.
Screening c1ccc2sc(-c3ccncc3)nc2c1 returned SENP1 inh 1.0, SENP6 inh 67.8*, Platelet DG rel 3.4, SENP8 block-1 36.0, SENP8 block-2 -13.6, SENP7 inh 66.8*, SENP8 conf 28.3, SENP6 confirm 54.9*, SENP7 conf 83.0*, Casp3 SENP sel 79.5* and SENP luc ctr 34.8.
For NC(=S)Cc1nc2n(n1)Cc1ccccc1-2 the results were SENP1 inh 5.6, SENP6 inh -9.1, Platelet DG rel 9.2, SENP8 block-1 -4.1, SENP8 block-2 2.9 and SENP7 inh -4.5.
`O=S(=O)(CCc1nc2ccccc2[nH]1)c1ccc(Cl)cc1` gave SENP1 inh 0.4, SENP6 inh -3.5, Platelet DG rel -16.3, SENP8 block-1 -12.5, SENP8 block-2 29.5 and SENP7 inh -0.5.
For CCOc1ccc(CCNC(=O)c2ccc(=O)[nH]c2)cc1OCC the results were SENP1 inh 0.7, SENP6 inh -4.8, Platelet DG rel 6.9, SENP8 block-1 -2.5, SENP8 block-2 1.3 and SENP7 inh -5.9.
`O=C(NCc1cc2ccccc2[nH]1)c1ccccc1F` gave SENP1 inh -15.4, SENP6 inh -19.3, Platelet DG rel 1.2, SENP8 block-1 -10.4, SENP8 block-2 -14.1 and SENP7 inh -18.0.
Cc1csc(NC(=O)COc2ccc3c(c2)CCC3)n1 was read as SENP1 inh -2.2, SENP6 inh 82.4*, SENP8 block-1 73.6*, SENP8 block-2 6.3, SENP7 inh 83.5*, SENP8 conf 81.0*, SENP6 confirm 79.9*, SENP7 conf 96.1*, Casp3 SENP sel 79.5* and SENP luc ctr 46.0.
For CC1(C(=O)NS(=O)(=O)c2cccc(Cl)c2)CCN1C(=O)Cc1cccs1 (stereo not given) the results were SENP1 inh 2.2 and SENP8 block-2 5.8.
COC(=O)c1ccc2c(c1O)C(=O)c1ccccc1C2=O was read as SENP1 inh 12.1, SENP6 inh 70.6*, Platelet DG rel 4.0, SENP8 block-1 44.0, SENP8 block-2 26.7, SENP7 inh 43.9, SENP8 conf 41.4, SENP6 confirm 54.9*, SENP7 conf 66.4*, Casp3 SENP sel 74.0* and SENP luc ctr 9.6.
For Cc1onc(-c2ccccc2)c1C(=O)Nc1nc2c(s1)CCCC2 the results were SENP1 inh 0.2, SENP6 inh -14.1, Platelet DG rel -0.5, SENP8 block-1 -8.9, SENP8 block-2 -13.3 and SENP7 inh -1.2.
CC(C)N(C(=O)Nc1ccc2nsnc2c1)C(C)C was read as SENP6 inh 98.1*, Platelet DG rel -1.3, SENP8 block-1 97.2*, SENP7 inh 95.3*, SENP8 conf 82.6*, SENP6 confirm 89.0*, SENP7 conf 74.6*, Casp3 SENP sel 12.2 and SENP luc ctr 8.9.
`O=C(NCCN1CCCCC1)c1cc(COc2c(F)cccc2F)on1` gave SENP1 inh -5.3, SENP6 inh -8.5, Platelet DG rel -12.1, SENP8 block-1 -6.4, SENP8 block-2 -20.1 and SENP7 inh -10.7.
For COc1ccccc1NC(=O)c1ccc(NC2=NC3CS(=O)(=O)CC3S2)cc1 (stereo not given) the results were SENP1 inh -1.3, SENP6 inh -8.4, Platelet DG rel -3.6, SENP8 block-1 -2.4, SENP8 block-2 13.7 and SENP7 inh 11.8.
`Cn1c2ccccc2c(=O)c2cc(C#CC3(O)CCCCC3)ccc21` gave SENP1 inh -28.8, SENP6 inh 95.7*, Platelet DG rel 46.5, SENP8 block-1 91.7*, SENP8 block-2 inactive, SENP7 inh 97.2*, SENP8 conf 45.8, SENP6 confirm 57.2*, SENP7 conf 35.5, Casp3 SENP sel 62.3* and SENP luc ctr 77.9*.
For O=C(O)c1ccc(N/N=C/c2ccc(F)c(F)c2)cc1 the results were SENP1 inh -8.1, SENP6 inh 97.8*, Platelet DG rel 37.5, SENP8 block-1 96.5*, SENP8 block-2 -115.5, SENP7 inh 97.4*, SENP8 conf 99.0*, SENP6 confirm 99.7*, SENP7 conf 102.4*, Casp3 SENP sel 96.7* and SENP luc ctr 97.9*.
`COc1ccc(-c2cc(N)n(S(=O)(=O)Cc3ccccc3)n2)c(OC)c1` gave SENP1 inh -0.1, SENP6 inh -2.7, Platelet DG rel -10.3, SENP8 block-1 -3.0, SENP8 block-2 14.4 and SENP7 inh 10.2.
`Cc1ccc2oc(-c3cccc(NC(=O)Cc4cccs4)c3)nc2c1` gave SENP1 inh -0.1, SENP6 inh 0.9, Platelet DG rel 1.7, SENP8 block-1 -11.4, SENP8 block-2 -26.5, SENP7 inh 74.8*, SENP8 conf 7.6, SENP6 confirm 6.8, SENP7 conf -2.0, Casp3 SENP sel -5.2 and SENP luc ctr -7.0.
Screening COc1cccc(N=NC2C(=O)N(C(N)=S)N=C2C)c1 (stereo not given) returned SENP1 inh 1.8, SENP6 inh 85.0*, Platelet DG rel -1.5, SENP8 block-1 79.3*, SENP8 block-2 25.2, SENP7 inh 67.7*, SENP8 conf 71.3*, SENP6 confirm 86.1*, SENP7 conf 97.5*, Casp3 SENP sel 91.2* and SENP luc ctr 42.3.
